Experimental data published in ChEMBL document CHEMBL1687813 (Antimicrob Agents Chemother, 2010).
In brackets after ≈: the same amount, converted by molar mass.

What was measured:
[1] = tested on: Mycolicibacterium smegmatis; experiment: Antimicrobial activity against Mycobacterium smegmatis mc27093 harboring Mycobacterium tuberculosis H37Ra attBL5:::Ptc::pzaA from Mycobacterium tuberculosis after 11 days by broth microdilution method at pH 6.8; assay type: functional; settings: mc27093, 264 h
How it was run: (§1)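 Tubercle bacilli were diluted to 10^6 CFU/ml in supplemented 7H9 containing graded PZA or 5-Cl PZA, at pH 6.0 or neutral pH 6.8. Cultures were incubated 11 days at 37°C. The MIC is the lowest concentration blocking visible growth. Integrated amidase constructs were induced with 50 ng/ml anhydrotetracycline.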

[2] = tested on: Mycolicibacterium smegmatis; experiment: Antimicrobial activity against Mycobacterium smegmatis mc27092 harboring Mycobacterium tuberculosis H37Ra attBL5:::Ptc::pzaAMsmeg after 11 days by broth microdilution method at pH 6.8; assay type: functional; settings: mc27092, 264 h; how it was run: as §1
[3] = tested on: Mycobacterium tuberculosis variant bovis BCG; experiment: Antimicrobial activity against Mycobacterium bovis BCG Pasteur after 11 days by broth microdilution method at pH 6; assay type: functional; settings: 264 h; how it was run: as §1
[4] = tested on: Mycolicibacterium smegmatis; experiment: Antimicrobial activity against Mycobacterium smegmatis mc27092 harboring Mycobacterium tuberculosis H37Ra attBL5:::Ptc::pzaAMsmeg after 48 hrs by broth microdilution method at pH 6; assay type: functional; settings: mc27092, 48 h
[5] = tested on: Mycolicibacterium smegmatis; experiment: Antimicrobial activity against Mycobacterium smegmatis mc27093 harboring Mycobacterium tuberculosis H37Ra attBL5:::Ptc::pzaA from Mycobacterium tuberculosis after 11 days by broth microdilution method at pH 6; assay type: functional; settings: mc27093, 264 h; how it was run: as §1
[6] = biological target: T1, PYRAZINAMIDASE/NICOTINAMIDAS PNCA (PZase) (Mycobacterium bovis) (UniProt Q93SP7); experiment: Activity of pyrazinamidase in Mycobacterium bovis BCG Pasteur assessed as compound turnover per ml of microbial cells after 30 mins by calorimetric analysis; settings: Mycobacterium tuberculosis variant bovis BCG
T1 sequence (whole entry): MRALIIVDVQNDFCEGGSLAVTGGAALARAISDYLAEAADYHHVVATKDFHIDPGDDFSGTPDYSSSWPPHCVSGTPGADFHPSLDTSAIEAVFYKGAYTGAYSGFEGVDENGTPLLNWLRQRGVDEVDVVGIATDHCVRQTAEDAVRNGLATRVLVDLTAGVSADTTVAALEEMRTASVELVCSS
How it was run: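 Whole-cell colorimetric amidase assay: log-phase cells were pelleted and resuspended in sterile water with 0.05% tyloxapol. Substrate (PZA or 5-Cl PZA) was added to 2 mM at 37°C with shaking and sampled at intervals. Clarified aliquots received ferrous ammonium sulfate (20 mM final), stood 30 min at 4°C, were re-spun, and were read at OD468. Extinction coefficients were 0.68 (PA) and 0.47 (5-Cl PA) per mM. Activity is nmol/min per ml of cells (OD600).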

[7] = tested on: Mycobacterium tuberculosis variant bovis BCG; experiment: Antimicrobial activity against Mycobacterium bovis BCG Pasteur after 11 days by broth microdilution method at pH 6.8; assay type: functional; settings: 264 h; how it was run: as §1

Compound	MIC [1]	MIC [2]	MIC [3]	MIC [4]	MIC [5]	Activity [6]	MIC [7]
NC(=O)c1cnccn1 [PYRAZINAMIDE]	12.5 µg/mL (≈ 102 µM)	> 1000 µg/mL	50 µg/mL (≈ 406 µM)	62.5 µg/mL (≈ 508 µM)	12.5 µg/mL (≈ 102 µM)	0.015 nmol/min	25 µg/mL (≈ 203 µM)
NC(=O)c1cnc(Cl)cn1	12.5 µg/mL (≈ 79.3 µM)	12.5 µg/mL (≈ 79.3 µM)	25 µg/mL (≈ 159 µM)	25 µg/mL (≈ 159 µM)	200 µg/mL (≈ 1270 µM)	0.11 nmol/min	100 µg/mL (≈ 635 µM)
